Test results taken from ChEMBL document CHEMBL1127424, “7-azetidinylquinolones as antibacterial agents. 2. Synthesis and biological activity of 7-(2,3-disubstituted-1-azetidinyl)-4-oxoquinoline- and -1,8-naphthyridine-3-carboxylic acids. Properties and structure-activity relationships of quinolones with an azetidine moiety” (J Med Chem, 1994).
Values after ≈ are worked out from the molar mass of the structure shown.

Experiments:
Bacillus cereus = assay: In vitro minimum inhibitory concentration for Bacillus cereus ATCC 11778; format: functional
How it was run: (§1)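 Serial 2-fold agar dilution in Mueller Hinton medium, run alongside a reference quinolone. Inoculum adjusted to 10⁸ cfu/mL; compound range 0.007–16 μg/mL.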

Klebsiella pneumoniae = assay: In vitro minimum inhibitory concentration to inhibit Klebsiella pneumoniae ATCC 10031; format: functional; how it was run: as §1
Escherichia coli = assay: In vitro minimum inhibitory concentration for Escherichia coli ATCC 10799; format: functional; how it was run: as §1
Bacillus subtilis = assay: In vitro minimum inhibitory concentration for Bacillus subtilis ATCC 6633; format: functional; how it was run: as §1
[1] = test system: Staphylococcus epidermidis; assay: In vitro minimum inhibitory concentration for Staphylococcus epidermidis ATCC 155-1; format: functional; how it was run: as §1
Enterobacter cloacae = assay: In vitro minimum inhibitory concentration for Enterobacter cloacae ATCC 23355; format: functional
[2] = HPLC capacity factor (k'); format: ADME
How it was run: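 Ion-pair reversed-phase HPLC on ODS-2 (10 μm) at 45 °C. Mobile phase: 10 mM sodium heptanesulfonate plus 50 mM KH2PO4 (pH 3.5)–methanol 45:55, 1 mL/min. Samples at 100 μg/mL in DMF, injected in duplicate, UV 280 nm. k' = (tR − t0)/t0.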

Staphylococcus aureus = assay: In vitro minimum inhibitory concentration for Staphylococcus aureus ATCC 25178; format: functional; how it was run: as §1
Enterococcus faecalis = assay: In vitro minimum inhibitory concentration for Streptococcus faecalis ATCC 10541; format: functional; how it was run: as §1
Proteus vulgaris = assay: In vitro minimum inhibitory concentration for Proteus vulgaris ATCC 8427; format: functional; how it was run: as §1
Morganella morganii = assay: In vitro minimum inhibitory concentration for Morganella morganii ATCC 8019; format: functional; how it was run: as §1
Pseudomonas aeruginosa = assay: In vitro minimum inhibitory concentration for Pseudomonas aeruginosa ATCC 10145; format: functional; how it was run: as §1

Structure (SMILES)	MIC (Bacillus cereus) [µg/mL]	MIC (Klebsiella pneumoniae) [µg/mL]	MIC (Escherichia coli) [µg/mL]	MIC (Bacillus subtilis) [µg/mL]	MIC [1] [µg/mL]	MIC (Enterobacter cloacae) [µg/mL]	Log k' [2]	MIC (Staphylococcus aureus) [µg/mL]	MIC (Enterococcus faecalis) [µg/mL]	MIC (Proteus vulgaris) [µg/mL]	MIC (Morganella morganii) [µg/mL]	MIC (Pseudomonas aeruginosa) [µg/mL]
C[C@H]1[C@H](N)CN1c1c(F)cc2c(=O)c(C(=O)O)cn(CCF)c2c1F	0.5 (≈ 1.41 µM)	0.03 (≈ 0.0844 µM)	0.12 (≈ 0.338 µM)	0.12 (≈ 0.338 µM)	0.5 (≈ 1.41 µM)	0.12 (≈ 0.338 µM)	-0.1024	0.5 (≈ 1.41 µM)	2 (≈ 5.63 µM)	0.5 (≈ 1.41 µM)	0.06 (≈ 0.169 µM)	1 (≈ 2.81 µM)
CCn1cc(C(=O)O)c(=O)c2cc(F)c(N3CC(C)(N)C3)c(F)c21	–	–	–	–	–	–	-0.0757	–	–	–	–	–
CC1(O)CN(c2cc3c(cc2F)c(=O)c(C(=O)O)cn3C2CC2)C1	–	–	–	–	–	–	0.2148	–	–	–	–	–
CC1(N)CN(c2c(F)cc3c(=O)c(C(=O)O)cn(C(C)(C)C)c3c2F)C1	–	–	–	–	–	–	0.1751	–	–	–	–	–
CC1(O)CN(c2c(F)cc3c(=O)c(C(=O)O)cn(C4CC4)c3c2F)C1	–	–	–	–	–	–	0.5451	–	–	–	–	–
CC1(C)[C@@H](N)CN1c1nc2c(cc1F)c(=O)c(C(=O)O)cn2C1CC1	0.06 (≈ 0.173 µM)	0.06 (≈ 0.173 µM)	0.25 (≈ 0.722 µM)	0.06 (≈ 0.173 µM)	0.12 (≈ 0.346 µM)	0.12 (≈ 0.346 µM)	-0.0223	0.12 (≈ 0.346 µM)	2 (≈ 5.77 µM)	0.5 (≈ 1.44 µM)	0.25 (≈ 0.722 µM)	2 (≈ 5.77 µM)
CCNCC1CN(c2cc3c(cc2F)c(=O)c(C(=O)O)cn3C2CC2)C1	–	–	–	–	–	–	-0.106	–	–	–	–	–
CCn1cc(C(=O)O)c(=O)c2c(N)c(F)c(N3CC(C)(N)C3)c(F)c21	–	–	–	–	–	–	0.0367	–	–	–	–	–
CC1(N)CN(c2c(F)cc3c(=O)c(C(=O)O)cn(-c4ccc(F)cc4F)c3c2F)C1	–	–	–	–	–	–	0.238	–	–	–	–	–
C[C@H]1[C@H](N)CN1c1c(F)cc2c(=O)c(C(=O)O)cn(C(C)(C)C)c2c1F	0.25 (≈ 0.684 µM)	0.06 (≈ 0.164 µM)	0.25 (≈ 0.684 µM)	0.06 (≈ 0.164 µM)	0.25 (≈ 0.684 µM)	0.25 (≈ 0.684 µM)	0.262	0.25 (≈ 0.684 µM)	0.5 (≈ 1.37 µM)	0.25 (≈ 0.684 µM)	0.25 (≈ 0.684 µM)	2 (≈ 5.47 µM)
C[C@@H]1[C@@H](O)CN1c1cc2c(cc1F)c(=O)c(C(=O)O)cn2C1CC1	0.06 (≈ 0.181 µM)	0.015 (≈ 0.0451 µM)	0.25 (≈ 0.752 µM)	0.015 (≈ 0.0451 µM)	0.06 (≈ 0.181 µM)	0.12 (≈ 0.361 µM)	0.407	0.12 (≈ 0.361 µM)	2 (≈ 6.02 µM)	0.06 (≈ 0.181 µM)	0.25 (≈ 0.752 µM)	2 (≈ 6.02 µM)
CNC1CN(c2nc3c(cc2F)c(=O)c(C(=O)O)cn3C2CC2)C1	–	–	–	–	–	–	-0.0773	–	–	–	–	–
CC1(CN)CN(c2c(F)cc3c(=O)c(C(=O)O)cn(C4CC4)c3c2F)C1	–	–	–	–	–	–	-0.0438	–	–	–	–	–
C[C@H]1[C@H](N)CN1c1cc2c(cc1F)c(=O)c(C(=O)O)cn2C(C)(C)C	0.25 (≈ 0.72 µM)	0.015 (≈ 0.0432 µM)	0.25 (≈ 0.72 µM)	0.06 (≈ 0.173 µM)	0.25 (≈ 0.72 µM)	0.12 (≈ 0.345 µM)	0.1399	0.25 (≈ 0.72 µM)	0.5 (≈ 1.44 µM)	0.25 (≈ 0.72 µM)	0.25 (≈ 0.72 µM)	2 (≈ 5.76 µM)
CC1(N)CN(c2cc3c(cc2F)c(=O)c(C(=O)O)cn3-c2ccc(F)cc2F)C1	–	–	–	–	–	–	0.0969	–	–	–	–	–
CC1(N)CN(c2cc3c(cc2F)c(=O)c(C(=O)O)cn3-c2ccc(F)cc2)C1	–	–	–	–	–	–	-0.0223	–	–	–	–	–
CC1(N)CN(c2c(F)cc3c(=O)c(C(=O)O)cn(CCF)c3c2Cl)C1	–	–	–	–	–	–	-0.0332	–	–	–	–	–
C[C@H]1[C@H](N)CN1c1nc2c(cc1F)c(=O)c(C(=O)O)cn2CCF	0.5 (≈ 1.48 µM)	0.06 (≈ 0.177 µM)	0.12 (≈ 0.355 µM)	0.12 (≈ 0.355 µM)	0.5 (≈ 1.48 µM)	0.06 (≈ 0.177 µM)	-0.2166	1 (≈ 2.96 µM)	4 (≈ 11.8 µM)	0.5 (≈ 1.48 µM)	0.06 (≈ 0.177 µM)	2 (≈ 5.91 µM)
C[C@H]1[C@@H](O)CN1c1cc2c(cc1F)c(=O)c(C(=O)O)cn2C1CC1	0.25 (≈ 0.752 µM)	0.25 (≈ 0.752 µM)	0.5 (≈ 1.5 µM)	0.015 (≈ 0.0451 µM)	0.25 (≈ 0.752 µM)	0.25 (≈ 0.752 µM)	0.3299	0.25 (≈ 0.752 µM)	2 (≈ 6.02 µM)	0.25 (≈ 0.752 µM)	0.5 (≈ 1.5 µM)	4 (≈ 12 µM)
CN(C)C1CN(c2nc3c(cc2F)c(=O)c(C(=O)O)cn3C2CC2)C1	–	–	–	–	–	–	0.464	–	–	–	–	–
CC1(N)CN(c2nc3c(cc2F)c(=O)c(C(=O)O)cn3C(C)(C)C)C1	–	–	–	–	–	–	0.0128	–	–	–	–	–
C[C@H]1N(c2c(F)cc3c(=O)c(C(=O)O)cn(C4CC4)c3c2F)C[C@]1(C)O	0.12 (≈ 0.329 µM)	0.015 (≈ 0.0412 µM)	1 (≈ 2.74 µM)	0.015 (≈ 0.0412 µM)	0.12 (≈ 0.329 µM)	0.5 (≈ 1.37 µM)	0.6899	0.12 (≈ 0.329 µM)	0.5 (≈ 1.37 µM)	0.25 (≈ 0.686 µM)	0.5 (≈ 1.37 µM)	2 (≈ 5.49 µM)
CCn1cc(C(=O)O)c(=O)c2c(N)c(F)c(N3CC(N)C3)c(F)c21	–	–	–	–	–	–	-0.1033	–	–	–	–	–
CCn1cc(C(=O)O)c(=O)c2cc(F)c(N3C[C@@H](N)[C@@H]3C)cc21	1 (≈ 3.13 µM)	0.06 (≈ 0.188 µM)	0.25 (≈ 0.783 µM)	0.12 (≈ 0.376 µM)	0.25 (≈ 0.783 µM)	0.12 (≈ 0.376 µM)	-0.0915	1 (≈ 3.13 µM)	2 (≈ 6.26 µM)	1 (≈ 3.13 µM)	0.25 (≈ 0.783 µM)	2 (≈ 6.26 µM)
CCn1cc(C(=O)O)c(=O)c2cc(F)c(N3C[C@@H](N)[C@@H]3C)nc21	0.5 (≈ 1.56 µM)	0.12 (≈ 0.375 µM)	0.25 (≈ 0.78 µM)	0.12 (≈ 0.375 µM)	0.5 (≈ 1.56 µM)	0.12 (≈ 0.375 µM)	-0.1061	0.5 (≈ 1.56 µM)	2 (≈ 6.24 µM)	0.5 (≈ 1.56 µM)	0.25 (≈ 0.78 µM)	2 (≈ 6.24 µM)
CNC1CN(c2c(F)cc3c(=O)c(C(=O)O)cn(C4CC4)c3c2Cl)C1	–	–	–	–	–	–	0.115	–	–	–	–	–
CCn1cc(C(=O)O)c(=O)c2cc(F)c(N3CC(C)(N)C3)cc21	–	–	–	–	–	–	-0.1805	–	–	–	–	–
CC1(N)CN(c2cc3c(cc2F)c(=O)c(C(=O)O)cn3C(C)(C)C)C1	–	–	–	–	–	–	0.0294	–	–	–	–	–
CCNCC1(C)CN(c2c(F)cc3c(=O)c(C(=O)O)cn(C4CC4)c3c2F)C1	–	–	–	–	–	–	-0.0118	–	–	–	–	–
CC1(N)CN(c2c(F)cc3c(=O)c(C(=O)O)cn(-c4ccc(F)cc4)c3c2Cl)C1	–	–	–	–	–	–	0.2546	–	–	–	–	–
